Activity calls are given as the source filed them. The calls are words filed in the database; no cut-off is given here.
Columns and labels:
[1] = target: T1, Delta(24)-sterol reductase (Mus musculus) (UniProt Q8VCH6); assay: Inhibition of C-24 reductase in Dhcr7-deficient mouse Neuro2a cells assessed as increase in desmosterol levels at 1 uM by LC-MS/GC-MS analysis; type: cell-based
T1 sequence (whole entry): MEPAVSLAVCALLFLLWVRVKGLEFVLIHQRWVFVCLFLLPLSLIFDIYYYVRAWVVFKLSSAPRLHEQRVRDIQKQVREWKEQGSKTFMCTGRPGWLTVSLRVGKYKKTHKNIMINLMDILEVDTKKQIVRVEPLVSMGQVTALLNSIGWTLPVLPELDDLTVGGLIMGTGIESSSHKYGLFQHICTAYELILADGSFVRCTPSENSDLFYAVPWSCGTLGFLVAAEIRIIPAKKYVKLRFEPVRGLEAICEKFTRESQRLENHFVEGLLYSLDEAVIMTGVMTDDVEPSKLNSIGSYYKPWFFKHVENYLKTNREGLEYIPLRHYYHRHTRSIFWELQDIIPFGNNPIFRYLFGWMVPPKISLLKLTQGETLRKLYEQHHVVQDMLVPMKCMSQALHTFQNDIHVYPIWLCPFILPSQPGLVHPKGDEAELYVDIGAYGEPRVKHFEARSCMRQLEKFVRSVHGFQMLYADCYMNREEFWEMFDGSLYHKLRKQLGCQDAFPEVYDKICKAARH
Procedure, shortened: (§1)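 Dhcr7-deficient Neuro2a cells (13000/well, 0.5% FBS medium) on predeposited compound, 24 h at 37 °C. Hoechst-stained and imaged to count cells. Lysed in methanol containing isotope-labelled sterol standards, derivatized with PTAD 20 min at RT, then isocratic C18 UPLC-MS/SRM. Remaining extract silylated with BSTFA for GC-MS, quantified against d7-cholesterol. Follow-up runs in triplicate.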

[2] = target: T2, Delta(24)-sterol reductase (Homo sapiens) (UniProt Q15392); assay: Inhibition of DR24 in human SLOS fibroblasts assessed as decrease in 7-DHC levels at 10 nM after 5 days by LC-MS/GC-MS analysis
T2 sequence (whole entry): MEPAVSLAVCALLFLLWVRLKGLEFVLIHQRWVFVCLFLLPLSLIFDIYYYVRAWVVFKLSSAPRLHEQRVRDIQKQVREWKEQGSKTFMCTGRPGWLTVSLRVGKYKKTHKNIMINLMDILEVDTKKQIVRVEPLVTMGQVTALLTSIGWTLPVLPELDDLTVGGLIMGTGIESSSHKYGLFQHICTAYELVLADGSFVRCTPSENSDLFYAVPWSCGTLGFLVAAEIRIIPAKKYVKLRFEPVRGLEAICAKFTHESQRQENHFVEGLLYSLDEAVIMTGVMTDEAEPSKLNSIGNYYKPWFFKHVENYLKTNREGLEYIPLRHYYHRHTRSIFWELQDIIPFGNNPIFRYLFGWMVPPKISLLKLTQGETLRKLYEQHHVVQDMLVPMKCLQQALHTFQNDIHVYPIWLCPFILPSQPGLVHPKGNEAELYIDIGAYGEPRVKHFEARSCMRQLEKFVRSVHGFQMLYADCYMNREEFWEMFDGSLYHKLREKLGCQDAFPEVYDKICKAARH
Procedure, shortened: (§2)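 SLOS patient skin fibroblasts (passage 8–20) grown in 96-well plates in delipidated serum with compound for 5 days; three different SLOS lines. Sterols quantified by PTAD-derivatized UPLC-MS plus GC-MS; 7-DHC expressed as percentage of untreated cells.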

[3] = target: T1, Delta(24)-sterol reductase (Mus musculus); assay: Inhibition of C-24 reductase in Dhcr7-deficient mouse Neuro2a cells assessed as increase in zymosterol levels at 1 uM by LC-MS/GC-MS analysis; type: cell-based; procedure, shortened: as §1
[4] = Cytotoxicity against human SLOS fibroblasts at 5 uM after 5 days by Cell Titer assay; type: cell-based; conditions: fibroblast, 120 h
Fibroblast = assay: Decrease in cholesterol levels in human SLOS fibroblasts at 10 nM after 5 days by LC-MS/GC-MS analysis; type: functional, cell-based; procedure, shortened: as §2
[5] = target: 3-beta-hydroxysteroid-Delta(8),Delta(7)-isomerase (Homo sapiens) (UniProt Q15125); assay: Inhibition of delta 8-7 isomerase in human SLOS fibroblasts assessed as decrease in 7-DHC levels at 10 nM after 5 days by LC-MS/GC-MS analysis; procedure, shortened: as §2
[6] = target: T1, Delta(24)-sterol reductase (Mus musculus); assay: Inhibition of DR24 in Dhcr7-deficient mouse Neuro2a cells assessed as decrease in 7-DHC levels at 1 uM by LC-MS/GC-MS analysis; type: cell-based; procedure, shortened: as §1
[7] = target: T1, Delta(24)-sterol reductase (Mus musculus); assay: Inhibition of DR24 in mouse Neuro2a cells assessed as decrease in 7-DHC levels at 1 uM by LC-MS/GC-MS analysis; type: cell-based
Procedure, shortened: (§3)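 Control Neuro2a cells (10000/well, 0.5% FBS) on compound, 24 h. Hoechst cell count, then methanol lysis with labelled standards (d7-7-DHC, 13C3-desmosterol, 13C3-lanosterol), PTAD derivatization 20 min at RT, UPLC-MS SRM. GC-MS of silylated extract for further sterols.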

[8] = target: T3, 3-beta-hydroxysteroid-Delta(8),Delta(7)-isomerase (Mus musculus) (UniProt P70245); assay: Inhibition of delta 8-7 isomerase in mouse Neuro2a cells assessed as decrease in 7-DHC levels at 1 uM by LC-MS/GC-MS analysis; type: cell-based; procedure, shortened: as §3
T3 sequence (whole entry): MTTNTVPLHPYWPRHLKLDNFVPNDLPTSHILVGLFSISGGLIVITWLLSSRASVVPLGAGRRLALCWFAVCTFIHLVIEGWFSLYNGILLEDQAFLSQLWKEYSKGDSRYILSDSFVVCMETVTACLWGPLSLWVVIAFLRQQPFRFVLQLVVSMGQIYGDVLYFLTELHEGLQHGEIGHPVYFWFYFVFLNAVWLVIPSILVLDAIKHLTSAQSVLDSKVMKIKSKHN

[9] = target: T3, 3-beta-hydroxysteroid-Delta(8),Delta(7)-isomerase (Mus musculus); assay: Inhibition of delta 8-7 isomerase in Dhcr7-deficient mouse Neuro2a cells assessed as decrease in 7-DHC levels at 1 uM by LC-MS/GC-MS analysis; type: cell-based; procedure, shortened: as §1
[10] = target: T4, Lanosterol 14-alpha demethylase (Mus musculus, UniProt Q8K0C4); assay: Inhibition of 14 alpha demethylase in Dhcr7-deficient mouse Neuro2a cells assessed as decrease in desmosterol levels at 1 uM by LC-MS/GC-MS analysis; type: cell-based; procedure, shortened: as §1
T4 sequence (Q8K0C4 whole entry): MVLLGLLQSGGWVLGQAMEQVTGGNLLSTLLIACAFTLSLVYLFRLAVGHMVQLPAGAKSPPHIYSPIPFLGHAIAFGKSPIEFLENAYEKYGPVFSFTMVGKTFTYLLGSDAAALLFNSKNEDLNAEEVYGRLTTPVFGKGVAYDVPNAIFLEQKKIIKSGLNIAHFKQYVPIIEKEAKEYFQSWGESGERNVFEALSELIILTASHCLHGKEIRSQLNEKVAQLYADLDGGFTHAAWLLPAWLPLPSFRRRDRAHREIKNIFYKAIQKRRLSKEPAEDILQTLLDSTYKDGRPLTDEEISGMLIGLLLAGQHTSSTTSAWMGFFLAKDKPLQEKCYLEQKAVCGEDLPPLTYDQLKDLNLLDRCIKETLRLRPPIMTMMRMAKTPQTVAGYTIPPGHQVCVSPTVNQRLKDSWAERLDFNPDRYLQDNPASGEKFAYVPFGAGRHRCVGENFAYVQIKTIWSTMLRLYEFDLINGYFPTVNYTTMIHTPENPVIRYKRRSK

[11] = target: T4, Lanosterol 14-alpha demethylase; assay: Inhibition of 14 alpha demethylase in Dhcr7-deficient mouse Neuro2a cells assessed as decrease in 7-DHC levels at 1 uM by LC-MS/GC-MS analysis; type: cell-based; procedure, shortened: as §1
[12] = target: T4, Lanosterol 14-alpha demethylase; assay: Inhibition of 14 alpha demethylase in Dhcr7-deficient mouse Neuro2a cells assessed as increase in cholesterol levels at 1 uM by LC-MS/GC-MS analysis; type: cell-based; procedure, shortened: as §1
[13] = Antiproliferative activity against Dhcr7-deficient mouse Neuro2a cells at 500 nM; type: cell-based; conditions: n2a, 0.5 µM
Procedure, shortened: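 Dhcr7-deficient Neuro2a cells treated with compound; proliferation followed by Hoechst nuclear staining and automated microscope imaging with cell counts per well.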

[14] = target: T4, Lanosterol 14-alpha demethylase; assay: Inhibition of 14 alpha demethylase in Dhcr7-deficient mouse Neuro2a cells assessed as increase in lanosterol levels at 1 uM by LC-MS/GC-MS analysis; type: cell-based; procedure, shortened: as §1
[15] = target: T1, Delta(24)-sterol reductase (Mus musculus); assay: Inhibition of Dhcr24 in Dhcr7-deficient mouse Neuro2a cells assessed as increase in 7-dehydrodesmosterol levels at 1 uM by LC-MS/GC-MS analysis; type: cell-based; procedure, shortened: as §1

Chain of 3-beta-hydroxysteroid-Delta(8),Delta(7)-isomerase (Homo sapiens) (Q15125 whole entry): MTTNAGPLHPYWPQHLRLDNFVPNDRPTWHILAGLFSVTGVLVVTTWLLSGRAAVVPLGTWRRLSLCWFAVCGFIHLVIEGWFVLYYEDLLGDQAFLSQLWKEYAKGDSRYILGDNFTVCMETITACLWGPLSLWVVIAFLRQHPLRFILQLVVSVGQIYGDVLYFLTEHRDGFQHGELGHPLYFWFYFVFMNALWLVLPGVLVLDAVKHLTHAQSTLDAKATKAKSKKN

inhibition [1]	inhibition [2]	inhibition [3]	inhibition [5]	inhibition [6]	Decrease in 7-DHC levels (active/inactive call) [7]	Activity (decrease in 7-DHC levels) [8]	inhibition [9]	inhibition (INH) [10]	inhibition (INH) [11]	inhibition (INH) [12]	inhibition (INH) [14]	inhibition [15]	SMILES	Activity [4]	Activity (Fibroblast)	Activity [13]
Active	Active	Active	Active	Active	Active	Active	Active	–	–	–	–	–	O=C(c1ccc(OCCN2CCCCC2)cc1)c1c(-c2ccc(O)cc2)sc2cc(O)ccc12 [RALOXIFENE]	Toxic	inactive	–
–	–	–	–	–	–	–	–	Active	Active	Active	Active	–	Oc1c(Cl)cc(Cl)c(Cl)c1Cc1c(O)c(Cl)cc(Cl)c1Cl [HEXACHLOROPHENE]	–	–	Toxic
Active	Active	–	Active	Active	–	–	Active	–	–	–	–	Active	COc1ccc2c(c1)OC(C)(C)[C@@H](c1ccccc1)[C@@H]2c1ccc(OCCN2CCCC2)cc1 [LEVORMELOXIFENE]	Toxic	inactive	–
–	–	–	–	–	–	–	–	Active	Active	Active	Active	–	Oc1c(Cl)cc(Cl)c2cccnc12 [CHLOROXINE]	–	–	Toxic

From ChEMBL document CHEMBL3774374, “The Effect of Small Molecules on Sterol Homeostasis: Measuring 7-Dehydrocholesterol in Dhcr7-Deficient Neuro2a Cells and Human Fibroblasts” (J Med Chem, 2016)
